MC4R antagonist: antagonists of human melanocortin 4 receptor (MC4R); P32245; MC4R-expressing cells, MTII-stimulated cAMP, LANCE TR-FRET; inhibition, % at 6.5 µM; actives 0.48% (n = 360,000); AID 540295;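 active = inhibition above its plate's cutoff, the mean of tested wells on that plate plus 3 SD, cut at about 29% in these data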;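 also: 0% = Melanotan II alone and 100% = Melanotan II plus saturating MCL0020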
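Assay system: U2OS-MC4R stable cell line; Also added: Melanotan II; Technique: Eu-cAMP/anti-cAMP TR-FRET, emission 671 nm; Times: 30-min compound, 1-h challenge, 1-h detection, room temperature.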
PfG6PD inh: PfG6PD (Plasmodium falciparum) enzyme inhibition. PfGluPho enzyme, NADPH resazurin-diaphorase fluorescence. inhibition, % at 20 µM. actives 0.78% (n = 350,000). AID 504690;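 active = inhibition reaching at least a set limit at 20 µM in the primary screen, cut at about 59% in these data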;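 also: 0% = DMSO wells with substrate and 100% = DMSO wells lacking glucose-6-phosphate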
ABHD5 PLIN5 PPI: blocks binding of human ABHD5 to perilipin-5 | Split G. princeps luciferase complementation, luminescence, 4 h | Q00G26+Q8WTS1 | inhibition, % at 4 µM | actives 0.78% (n = 360,000);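 active = inhibition above the mean inhibition across every tested compound plus 3 SD, cut at about 22% in these data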;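 also: 0% = DMSO only wells and the 100% control is not disclosed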
B2AR ag: activates human beta-2 adrenergic receptor causing internalization; P07550; Am2.2-beta2AR cells, FAP receptor internalization, flow cytometry; response, % (no concentration beside the values); actives 0.43% (n = 340,000); AID 504454;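 active = response above a set limit, near 3 SD of response in nonfluorescent compounds, cut at about 42% in these data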
Target sequence (P07550 whole entry, looked up): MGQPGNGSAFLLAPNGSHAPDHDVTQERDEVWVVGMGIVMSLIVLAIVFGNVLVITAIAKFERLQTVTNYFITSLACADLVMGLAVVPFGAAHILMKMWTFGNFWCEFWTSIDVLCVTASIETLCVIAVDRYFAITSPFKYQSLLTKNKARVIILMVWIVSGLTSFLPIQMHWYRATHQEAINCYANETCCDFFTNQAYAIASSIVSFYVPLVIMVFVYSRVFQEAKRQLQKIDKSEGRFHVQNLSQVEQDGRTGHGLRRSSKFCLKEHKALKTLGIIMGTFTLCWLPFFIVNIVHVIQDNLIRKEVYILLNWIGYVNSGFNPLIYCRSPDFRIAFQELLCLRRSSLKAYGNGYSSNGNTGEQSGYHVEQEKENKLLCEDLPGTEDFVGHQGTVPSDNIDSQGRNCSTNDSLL
MC4R ag barr: human MC4R agonism via beta-arrestin | U2OS MC4R beta-arrestin complementation, luminescence; percent of melanotan II response, DMSO zero | activation, % at 8.9 µM | actives 0.98% (n = 360,000) | AID 540308;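 active = activation above a per-plate cutoff, the mean activation of sample wells on that plate plus 3 SD, cut at about 8% in these data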
Active calls of the source: *; i = inactive; x = no result shown. Rows were chosen to be rich in hits. Some 3% of all compounds tested hit in one or more screens of this group.

SMILES | MC4R antagonist | PfG6PD inh | ABHD5 PLIN5 PPI | B2AR ag | MC4R ag barr
O=C(CSc1nnc(-c2ccccn2)n1Cc1ccco1)c1ccc(-c2ccccc2)cc1 | -4.4 | 11.1 | 57.4* | -4.0 | 2.4
CCOc1ccccc1NC(=O)/C(C#N)=C/c1c(C)nn(-c2ccc(F)cc2)c1Cl | -3.5 | -14.1 | 2.2 | 3.5 | 1.8
CC(=O)OC1CC(c2cc(C(C)(C)C)c(O)c(C(C)(C)C)c2)=NO1 (centres undefined) | 5.2 | 18.2 | -5.9 | -1.0 | -0.4
O=C(O)c1ccc(N/N=C/c2cc3cc4c(cc3nc2Cl)OCCO4)cc1 | -1.1 | 7.9 | -1.1 | 44.8* | -0.7
Cc1ccc2cc(CN(CCCN(C)C)C(=S)NCc3ccccc3)c(=O)[nH]c2c1C | -0.9 | -11.9 | 23.0* | 32.7 | 1.0
CCC(C)[C@@H](NC(=O)OC(C)(C)C)c1nnc(S(=O)(=O)Cc2cccc(C)c2)o1 (some centres undefined) | 0.5 | 8.5 | 73.2* | 33.1 | 1.9
Cc1ccc(-c2nn(-c3ccccc3)cc2CO)cc1 | 1.3 | 11.8 | 2.6 | -26.0 | 1.0
COc1cccc(CN2C(=O)c3ccccc3S2(=O)=O)c1 | 6.5 | -14.7 | -2.0 | 4.2 | -0.3
Clc1ccc(C[n+]2csc3ccccc32)cc1 | -0.1 | 57.5 | -3.5 | 6.7 | -1.5
CCOc1ccc(Nc2oc(-c3ccc(Cl)cc3)nc2C#N)cc1 | -14.3 | 11.8 | -7.2 | -6.1 | 8.9*
CN(C(=O)c1cccc(NC(=O)c2cccs2)c1)c1ccccc1 | -1.9 | -3.1 | 1.9 | -9.1 | -0.6
O=[N+]([O-])c1ccc(CN2C=NS(=O)(=O)c3ccccc32)cc1 | 6.8 | 0.5 | -2.6 | 0.8 | -3.4
CN1CCN(CCCNC(=O)c2ccc(/C=C3\Sc4ccccc4N(Cc4ccc(F)cc4)C3=O)cc2)CC1 | -5.3 | -22.3 | 13.0 | 98.8* | 3.3
CC(CC(=O)c1ccccc1)=NCCCN=C(C)CC(=O)c1ccccc1 | -10.7 | -12.7 | -4.4 | x | 1.2
Cc1cc([N+](=O)[O-])nn1Cc1ccc(C(=O)N/N=C/c2ccc(N(C)C)cc2)cc1 | 3.7 | 10.4 | -2.5 | 6.5 | -1.7
Cc1cccc(C(=O)Oc2ccccc2/C=N/Nc2ccc([N+](=O)[O-])cc2)c1 | 8.9 | 2.9 | -2.3 | 12.4 | 9.2*
O=C(CSc1nnc(-c2ccccn2)o1)Nc1ccccc1F | 1.1 | 1.6 | 3.4 | -3.5 | -1.4
Cc1ccc(Cl)cc1-n1c(SCC(=O)NCCC2=CCCCC2)nc2n[nH]c(C)c2c1=N | 11.2 | 0.5 | -1.3 | -9.0 | 1.4
O=C(O)CCn1cc(/C=C/C(=O)c2ccc(Cl)cc2)c(-c2ccc(Br)cc2)n1 | 35.0* | -24.9 | 9.0 | -3.2 | -0.8
COC(=O)c1cnc(Oc2ccc(NC(=O)NC(=O)c3ccccc3Cl)cc2)cc1C(F)(F)F | -5.5 | 12.3 | 0.7 | 1.8 | 2.0
N#Cc1cc(Sc2ccccn2)c(Sc2ccccn2)cc1C#N | -1.9 | 22.5 | 16.1 | 58.0* | 0.0
O=C(Nc1ccc2nc3n(c(=O)c2c1)CCCCC3)C(=O)N1CCN(c2ccccc2F)CC1 | 1.0 | 3.0 | 9.9 | -13.8 | 0.4
COc1ccc(-c2cc(C(=O)Nc3cc(C)n(Cc4ccc(Cl)cc4)n3)no2)cc1OC | 5.8 | -5.4 | -1.7 | 8.2 | 24.3*
CCn1c(SCC(=O)Nc2ccc3c(c2)c2ccccc2n3CC)nnc1-c1ccco1 | -6.4 | 75.8* | 46.0* | 6.8 | -1.9
Cc1cc(NC(=O)c2ccc(Br)c([N+](=O)[O-])c2)no1 | 19.0 | -12.1 | 1.2 | 3.9 | 9.3*
SMILES | MC4R antagonist | PfG6PD inh | ABHD5 PLIN5 PPI | B2AR ag | MC4R ag barr
O=C(Nc1ccccc1F)c1ccc2nc(N3C(=O)CCC3=O)sc2c1 | 32.8* | -17.8 | 6.6 | 5.3 | 0.0
CCn1c(C)c(C)c2cc(C(=O)NCCN3CCCCCC3)ccc21 | -0.7 | 35.9 | -8.1 | 16.8 | 1.1
CCn1c(SCC(=O)N(C)CCC#N)nc2cc(S(=O)(=O)N3CCOCC3)ccc21 | 9.7 | 1.6 | 22.7* | -9.5 | 0.0
Cc1cc(/C=C\c2ccc3cc(N(C)C)ccc3[n+]2C)c(C)n1-c1ccccc1 | -36.6 | 14.2 | 26.1* | x | -2.7
CC(=O)c1c(C)[nH]c(C(=O)COC(=O)Cc2ccccc2F)c1C | 15.0 | -14.9 | -1.5 | 58.7* | 3.2
COc1ccc(/C=C/C(=O)c2ccccc2)cc1COc1ccc(F)cc1 | 0.0 | 9.4 | 22.4* | 19.3 | -1.6
C=CCn1c(SCC(=O)c2ccc(Cl)cc2)nnc1-c1ccc2c(c1)OCO2 | 9.1 | 14.5 | -10.7 | 2.1 | 1.7
COc1ccc(CNC(=O)/C=C/c2cc3c(cc2Br)OCO3)cc1 | -4.9 | 6.2 | -2.7 | -0.8 | 8.5*
COC(=O)C1=C(C)N(Cc2ccccc2)C(=NCc2ccccc2)N[C@H]1c1cccc(C(F)(F)F)c1 | 3.3 | 22.8 | 2.0 | 28.3 | 16.3*
CCOc1cc(/C=C2\N=C(C)OC2=O)cc(Br)c1OCCc1ccccc1 | 18.7 | -14.7 | 2.5 | 5.0 | -1.6
Cc1ccc(C(O)(C(=O)NN(C(=O)c2ccccc2)c2ccccc2)c2ccc(C)cc2)cc1 | 5.2 | 12.2 | -4.1 | 0.9 | 8.3*
COc1ccccc1NC(=O)NNC(=O)c1cc2ccccc2cc1O | -4.9 | -30.9 | -7.4 | 10.6 | -1.7
O=C(C=P(c1ccccc1)(c1ccccc1)c1ccccc1)c1ccccc1-c1ccccc1C(=O)C=P(c1ccccc1)(c1ccccc1)c1ccccc1 | -1.1 | 26.1 | 26.0* | 103.8* | -4.4
COc1cccc(C(=O)NCCNC(=O)c2ccco2)c1 | -3.9 | -13.9 | 4.4 | -4.7 | -2.1
CCCCNC(=O)C1(C)CCCCN1Cc1ccc(OCc2ccccc2)cc1 (centres undefined) | 6.4 | x | -2.6 | x | -2.5
COC(=O)CN=Cc1c(C)[nH]n(-c2ccccc2)c1=O | 3.0 | -5.0 | -1.0 | 1.5 | -1.0
COc1ccc(S(=O)(=O)N2CCOCC2)cc1NC(=O)COc1ccccc1OC | 16.6 | -3.4 | -1.3 | 2.8 | -0.9
COC(=O)CCCC1=CC2=CC(=O)C(C)(OC(=O)c3cccs3)C(=O)C2=CN1C1CCCCC1 (centres undefined) | 1.9 | 36.7 | -12.8 | -6.3 | -0.6
COc1ccc(Nc2c(CCc3ccccc3)nc3nc(C)cc(C)n23)cc1 | x | x | 8.2 | x | x
CCOc1ccc2nc(NCCNC(=O)Nc3ccccc3)c(C#N)cc2c1 | -3.3 | -3.7 | -1.2 | -23.2 | 9.6*
O=C(NC1CCCCC1)C(c1cccnc1)N(C(=O)c1ccc(Cl)nc1)C1CCCCC1 (centres undefined) | -3.7 | 7.2 | -2.1 | 0.3 | -1.8
COc1ccc(/C=C2\SC(=O)N(CC(=O)Nc3ccc(F)cc3)C2=O)cc1O | 10.8 | -4.9 | -5.0 | 8.6 | 9.2*
CCc1ccc(N2C(=O)/C(=C/c3cccs3)N(CC(=O)OC)C2=S)cc1 | 2.0 | -0.1 | 4.8 | -5.7 | 9.1*
CCOCCCNC(=O)CSc1nnc(-c2ccc(S(=O)(=O)N3CCCC3)cc2)n1C | 0.4 | 3.0 | 0.4 | 4.8 | -1.3
CN(CC(=O)Nc1ccc(F)cc1)C(=O)COC(=O)/C=C/c1ccccc1[N+](=O)[O-] | -2.3 | -16.4 | -0.6 | -2.5 | 1.0

Screens deposited in PubChem by several laboratories.
